Reference: ChEMBL document CHEMBL4130442, “Design, synthesis and structure-activity relationship studies of a focused library of pyrimidine moiety with anti-proliferative and anti-metastasis activities in triple negative breast cancer” (Eur J Med Chem, 2017)

What was measured:
[1] = target: T1, Platelet-derived growth factor receptor beta (Homo sapiens, UniProt P09619); assay: Inhibition of PDGFRbeta in human MDA-MB-231 cells assessed as Akt Thr305 phosphorylation level at 10 uM incubated for 24 hrs by Western blot relative to untreated control; assay type: cell-based
How it was run: (§1)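 Cells were treated 24 h at several concentrations. Pooled adherent and floating cells were lysed in Hepes 50 mM pH 7.4 / 1% Triton X-100 buffer with vanadate, NaF, EDTA, PMSF, aprotinin and leupeptin. Equal protein was run on 10-15% SDS-PAGE and blotted to PVDF. PDGFR-β-AKT-ULK1 pathway phospho-proteins were probed and detected by ECL, with β-actin as loading control.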

[2] = target: T1, Platelet-derived growth factor receptor beta; assay: Inhibition of PDGFRbeta in human MDA-MB-231 cells assessed as Akt Thr305 phosphorylation level at 5 uM incubated for 24 hrs by Western blot relative to untreated control; assay type: cell-based; how it was run: as §1
[3] = system: MDA-MB-231; assay: Effect on total Akt protein level in human MDA-MB-231 cells at 2.5 uM incubated for 24 hrs in presence of PDGFRbeta siRNA by Western blot relative to untreated control; assay type: ADME, cell-based; settings: mda-mb-231, 24 h
How it was run: (§2)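 MDA-MB-231 cells were exposed for 24 h. Adherent and floating cells were pooled and lysed for 1 h at 4 °C in 50 mM Hepes pH 7.4 with 1% Triton X-100, orthovanadate, NaF, EDTA, PMSF, aprotinin and leupeptin. After 12,000 rpm clearing, equal protein was run on 10-15% SDS-PAGE and blotted to PVDF. Detection used HRP-ECL, with β-actin as loading control and densitometric quantification.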

[4] = system: MDA-MB-231; assay: Effect on total ULK1 protein level in human MDA-MB-231 cells at 10 uM incubated for 24 hrs by Western blot relative to untreated control; assay type: ADME, cell-based; settings: mda-mb-231, 24 h; how it was run: as §2
[5] = system: MDA-MB-231; assay: Induction of apoptosis in human MDA-MB-231 cells assessed as change in cleaved PARP protein level at 10 uM incubated for 24 hrs by Western blot method relative to untreated control; assay type: functional; how it was run: as §2
[6] = target: T2, Mitogen-activated protein kinase; ERK1/ERK2 (Homo sapiens) (UniProt P27361+P28482); assay: Inhibition of ERK1/2 in human MDA-MB-231 cells assessed as ERK1/2 Thr202/Tyr204 phosphorylation level at 5 uM incubated for 24 hrs in presence of PDGFRbeta siRNA by Western blot relative to untreated control; assay type: cell-based
[7] = target: T1, Platelet-derived growth factor receptor beta; assay: Inhibition of PDGFRbeta in human MDA-MB-231 cells assessed as Akt Thr305 phosphorylation level at 2.5 uM incubated for 24 hrs in absence of PDGFRbeta siRNA by Western blot relative to untreated control; assay type: cell-based
How it was run: (§3)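 Cells were transfected with control or PDGFR-β siRNA, then treated with 2.5 μM compound for 24 h. PDGFR-β-AKT-ULK1 pathway phospho-proteins were assessed by western blot: lysis in Hepes pH 7.4 / Triton buffer, 10-15% SDS-PAGE, PVDF, ECL detection, β-actin as loading control.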

[8] = target: T1, Platelet-derived growth factor receptor beta; assay: Inhibition of PDGFRbeta in human MDA-MB-231 cells assessed as Akt Thr305 phosphorylation level at 2.5 uM incubated for 24 hrs in presence of PDGFRbeta siRNA by Western blot relative to untreated control; assay type: cell-based; how it was run: as §3
[9] = target: T1, Platelet-derived growth factor receptor beta; assay: Inhibition of PDGFRbeta in human MDA-MB-231 cells assessed as mTOR Ser2448 phosphorylation level at 2.5 uM incubated for 24 hrs in absence of PDGFRbeta siRNA by Western blot relative to untreated control; assay type: cell-based; how it was run: as §3
[10] = target: T1, Platelet-derived growth factor receptor beta; assay: Inhibition of PDGFRbeta in human MDA-MB-231 cells assessed as ULK Ser555 phosphorylation level at 10 uM incubated for 24 hrs by Western blot relative to untreated control; assay type: cell-based; how it was run: as §1
[11] = target: T1, Platelet-derived growth factor receptor beta; assay: Inhibition of PDGFRbeta in human MDA-MB-231 cells assessed as ULK Ser317 phosphorylation level at 10 uM incubated for 24 hrs by Western blot relative to untreated control; assay type: cell-based; how it was run: as §1
[12] = target: T1, Platelet-derived growth factor receptor beta; assay: Inhibition of PDGFRbeta in human MDA-MB-231 cells assessed as Akt Thr305 phosphorylation level at 2.5 uM incubated for 24 hrs in presence of control siRNA by Western blot relative to untreated control; assay type: cell-based; how it was run: as §3
[13] = system: MDA-MB-231; assay: Effect on total PDGFRbeta protein level in human MDA-MB-231 cells at 2.5 uM incubated for 24 hrs in presence of control siRNA by Western blot relative to untreated control; assay type: ADME, cell-based; settings: mda-mb-231, 24 h; how it was run: as §2
[14] = system: MDA-MB-231; assay: Effect on total Ras protein level in human MDA-MB-231 cells at 2.5 uM incubated for 24 hrs in presence of PDGFRbeta siRNA by Western blot relative to untreated control; assay type: cell-based; settings: mda-mb-231, 24 h
[15] = system: MDA-MB-231; assay: Effect on total PDGFRbeta protein level in human MDA-MB-231 cells at 2.5 uM incubated for 24 hrs by Western blot relative to untreated control; assay type: ADME, cell-based; settings: mda-mb-231, 24 h; how it was run: as §2
[16] = system: MDA-MB-231; assay: Effect on total mTOR protein level in human MDA-MB-231 cells at 10 uM incubated for 24 hrs by Western blot relative to untreated control; assay type: ADME, cell-based; settings: mda-mb-231, 24 h; how it was run: as §2
[17] = system: MDA-MB-231; assay: Antiproliferative activity against human MDA-MB-231 cells incubated for 48 hrs by MTT assay; assay type: functional, cell-based; settings: MDA-MB-231, 48 h
How it was run: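 MDA-MB-231 cells grown in DMEM with 10% FBS under 5% CO2 were seeded at 5×10^4 cells/ml. After 24 h, a concentration series was added for 24, 48 or 72 h and viability was read by MTT. IC50 is mean ± SD of triplicates.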

[18] = target: T1, Platelet-derived growth factor receptor beta; assay: Inhibition of PDGFRbeta in human MDA-MB-231 cells assessed as mTOR Ser2448 phosphorylation level at 2.5 uM incubated for 24 hrs by Western blot relative to untreated control; assay type: cell-based; how it was run: as §1
[19] = target: T1, Platelet-derived growth factor receptor beta; assay: Inhibition of PDGFRbeta in human MDA-MB-231 cells assessed as ULK Ser317 phosphorylation level at 2.5 uM incubated for 24 hrs in presence of PDGFRbeta siRNA by Western blot relative to untreated control; assay type: cell-based; how it was run: as §3
[20] = system: MDA-MB-231; assay: Effect on total ULK1 protein level in human MDA-MB-231 cells at 2.5 uM incubated for 24 hrs by Western blot relative to untreated control; assay type: ADME, cell-based; settings: mda-mb-231, 24 h; how it was run: as §2
[21] = system: MDA-MB-468; assay: Antiproliferative activity against human MDA-MB-468 cells incubated for 24 hrs by MTT assay; assay type: functional, cell-based; settings: MDA-MB-468, 24 h
[22] = target: Dual specificity mitogen-activated protein kinase kinase; MEK1/2 (Homo sapiens) (UniProt P36507+Q02750); assay: Inhibition of MEK1/2 in human MDA-MB-231 cells assessed as MEK1/2 Ser217/221 phosphorylation level at 5 uM incubated for 24 hrs in presence of PDGFRbeta siRNA by Western blot relative to untreated control; assay type: cell-based
[23] = system: MDA-MB-231; assay: Effect on total Akt protein level in human MDA-MB-231 cells at 2.5 uM incubated for 24 hrs in absence of PDGFRbeta siRNA by Western blot relative to untreated control; assay type: ADME, cell-based; settings: mda-mb-231, 24 h; how it was run: as §2
[24] = target: T2, Mitogen-activated protein kinase; ERK1/ERK2 (Homo sapiens); assay: Inhibition of ERK1/2 in human MDA-MB-231 cells assessed as ERK1/2 Thr202/Tyr204 phosphorylation level at 10 uM incubated for 24 hrs in presence of PDGFRbeta siRNA by Western blot relative to untreated control; assay type: cell-based

T1 sequence (P09619 whole entry): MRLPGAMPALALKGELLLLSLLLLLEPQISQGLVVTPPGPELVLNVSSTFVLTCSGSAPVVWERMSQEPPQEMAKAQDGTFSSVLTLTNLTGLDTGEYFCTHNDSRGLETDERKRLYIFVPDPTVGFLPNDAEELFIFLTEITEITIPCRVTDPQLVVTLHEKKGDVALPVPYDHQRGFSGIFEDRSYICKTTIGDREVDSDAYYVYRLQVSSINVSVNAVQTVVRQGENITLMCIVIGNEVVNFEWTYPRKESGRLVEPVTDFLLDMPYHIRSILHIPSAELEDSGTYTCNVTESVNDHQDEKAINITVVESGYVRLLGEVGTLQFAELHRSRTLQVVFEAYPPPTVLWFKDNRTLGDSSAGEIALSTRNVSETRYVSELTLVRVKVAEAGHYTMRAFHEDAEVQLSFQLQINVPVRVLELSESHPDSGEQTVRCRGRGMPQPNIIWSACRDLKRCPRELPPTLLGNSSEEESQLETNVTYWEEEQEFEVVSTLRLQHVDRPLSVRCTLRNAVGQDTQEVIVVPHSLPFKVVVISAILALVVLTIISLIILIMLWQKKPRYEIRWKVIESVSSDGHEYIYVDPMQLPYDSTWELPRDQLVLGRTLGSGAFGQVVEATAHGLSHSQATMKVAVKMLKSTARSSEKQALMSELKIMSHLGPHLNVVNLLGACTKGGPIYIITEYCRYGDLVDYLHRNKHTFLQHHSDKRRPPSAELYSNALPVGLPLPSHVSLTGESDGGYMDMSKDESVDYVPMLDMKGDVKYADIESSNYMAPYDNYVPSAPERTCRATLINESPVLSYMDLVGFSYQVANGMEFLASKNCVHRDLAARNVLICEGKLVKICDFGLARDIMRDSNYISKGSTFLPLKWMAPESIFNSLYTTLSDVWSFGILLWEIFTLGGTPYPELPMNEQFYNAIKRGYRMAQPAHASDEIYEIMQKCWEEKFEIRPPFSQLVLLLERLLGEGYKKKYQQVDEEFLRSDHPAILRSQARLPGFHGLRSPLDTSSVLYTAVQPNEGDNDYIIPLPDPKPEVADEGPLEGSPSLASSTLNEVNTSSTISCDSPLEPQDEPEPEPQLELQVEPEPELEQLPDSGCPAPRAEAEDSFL
T2 sequence (P27361 whole entry, looked up): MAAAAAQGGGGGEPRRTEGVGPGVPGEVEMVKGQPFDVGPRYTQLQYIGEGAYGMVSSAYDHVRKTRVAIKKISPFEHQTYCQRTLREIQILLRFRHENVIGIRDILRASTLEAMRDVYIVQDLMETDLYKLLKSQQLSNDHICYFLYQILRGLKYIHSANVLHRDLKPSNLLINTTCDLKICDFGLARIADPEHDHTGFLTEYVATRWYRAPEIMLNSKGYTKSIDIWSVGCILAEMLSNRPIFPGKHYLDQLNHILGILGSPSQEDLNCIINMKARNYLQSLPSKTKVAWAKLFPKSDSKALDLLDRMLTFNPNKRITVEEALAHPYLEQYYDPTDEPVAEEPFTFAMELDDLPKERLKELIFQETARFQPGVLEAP
T2 sequence (P28482 whole entry, looked up): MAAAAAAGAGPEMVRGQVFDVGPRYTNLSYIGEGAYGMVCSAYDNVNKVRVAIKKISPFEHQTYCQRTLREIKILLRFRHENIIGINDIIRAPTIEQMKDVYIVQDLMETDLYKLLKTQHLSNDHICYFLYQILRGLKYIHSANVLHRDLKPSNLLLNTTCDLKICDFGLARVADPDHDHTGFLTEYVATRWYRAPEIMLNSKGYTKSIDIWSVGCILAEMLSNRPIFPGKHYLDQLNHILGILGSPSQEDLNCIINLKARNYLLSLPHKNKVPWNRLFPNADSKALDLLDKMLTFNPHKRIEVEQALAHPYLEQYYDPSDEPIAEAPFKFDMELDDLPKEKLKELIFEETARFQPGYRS
Sequence of Dual specificity mitogen-activated protein kinase kinase; MEK1/2 (Homo sapiens) (P36507 whole entry, looked up): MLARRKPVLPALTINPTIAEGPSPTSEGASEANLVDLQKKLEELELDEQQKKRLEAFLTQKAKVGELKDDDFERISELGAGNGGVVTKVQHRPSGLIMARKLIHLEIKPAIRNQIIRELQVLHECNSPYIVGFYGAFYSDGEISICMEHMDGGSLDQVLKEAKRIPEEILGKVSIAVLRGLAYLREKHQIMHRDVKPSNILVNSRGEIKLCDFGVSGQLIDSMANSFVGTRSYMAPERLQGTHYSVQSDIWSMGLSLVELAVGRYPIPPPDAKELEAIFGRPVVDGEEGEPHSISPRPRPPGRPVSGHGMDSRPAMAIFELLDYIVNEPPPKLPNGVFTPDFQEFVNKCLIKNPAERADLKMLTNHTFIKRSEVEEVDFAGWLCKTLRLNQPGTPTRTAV
Sequence of Dual specificity mitogen-activated protein kinase kinase; MEK1/2 (Homo sapiens) (Q02750 whole entry, looked up): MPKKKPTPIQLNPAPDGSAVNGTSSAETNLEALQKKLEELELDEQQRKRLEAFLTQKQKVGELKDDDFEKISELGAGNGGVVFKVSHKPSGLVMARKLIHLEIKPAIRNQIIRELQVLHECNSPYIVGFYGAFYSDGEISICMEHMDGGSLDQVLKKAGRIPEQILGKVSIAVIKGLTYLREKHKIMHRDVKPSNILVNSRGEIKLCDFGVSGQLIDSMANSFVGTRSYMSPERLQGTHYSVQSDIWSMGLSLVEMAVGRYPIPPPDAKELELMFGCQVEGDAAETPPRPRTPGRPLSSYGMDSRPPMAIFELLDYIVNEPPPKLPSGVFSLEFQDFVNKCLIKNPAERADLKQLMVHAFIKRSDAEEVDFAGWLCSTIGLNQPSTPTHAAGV

COc1cccc(Nc2cc(N3CCN(C(=O)Nc4ccc(C(F)(F)F)cc4)CC3)ncn2)c1
fold change (FC) [1]: 0.12
fold change (FC) [2]: 0.75
fold change (FC) [3]: 0.63
fold change (FC) [4]: 0.99
fold change (FC) [5]: 0.97
fold change (FC) [6]: 1.86
fold change (FC) [7]: 0.05
fold change (FC) [8]: 0.04
fold change (FC) [9]: 0.21
fold change (FC) [10]: 5.6
fold change (FC) [11]: 3.2
fold change (FC) [12]: 0.1
fold change (FC) [13]: 0.05
fold change (FC) [14]: 1.2
fold change (FC) [15]: 1.8
fold change (FC) [16]: 0.45
IC50 [17]: 0.68 µM
fold change (FC) [18]: 0.74
fold change (FC) [19]: 3.46
fold change (FC) [20]: 0.89
IC50 [21]: 3.19 µM
fold change (FC) [22]: 1.05
fold change (FC) [23]: 0.62
fold change (FC) [24]: 2.38
